Screens deposited in PubChem by The Scripps Research Institute Molecular Screening Center.
This is a sample that favours compounds with a hit; in the whole collection about 4.2% have one here.
OX1R antag-1 = antagonists of human orexin 1 receptor (OX1R). O43613. OX1R-expressing cells, FRET antagonist read-out. inhibition, % at 6.6 µM. 1.8% of 330,000 active; in the data active = inhibition mostly above about 38%, no sharp cut-off; inactive = mostly below about 40%;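 note: 0% = agonist challenge alone and 100% = reference antagonist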
OX1R antag-2 = antagonists of human orexin 1 receptor. CHO/OX1R cells, Fluo-8 calcium fluorescence, orexin A. 0.43% of 330,000 active. inhibition, % at 5 µM. O43613;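 active = inhibition above its plate's threshold, mean inhibition of all tested compounds on the plate plus 3 SD, cut at about 37% in these data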;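 note: 0% = orexin A challenge wells and 100% = SB-334867-A antagonist wells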
TAAR1 antag = antagonists of human TAAR1; AID 624466; CHO RD-HGA16 TAAR1, Fluo-8 calcium fluorescence, antagonist; 1.5% of 360,000 active; Q96RJ0; inhibition, % at 3 µM;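 active = inhibition above a per-plate cutoff, the mean inhibition of test compounds on that plate plus 3 SD, cut at about 49% in these data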;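 note: 0% = DMSO plus EC80 beta-PEA response and 100% = DMSO alone without agonist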
Target sequence (Q96RJ0 whole entry, looked up): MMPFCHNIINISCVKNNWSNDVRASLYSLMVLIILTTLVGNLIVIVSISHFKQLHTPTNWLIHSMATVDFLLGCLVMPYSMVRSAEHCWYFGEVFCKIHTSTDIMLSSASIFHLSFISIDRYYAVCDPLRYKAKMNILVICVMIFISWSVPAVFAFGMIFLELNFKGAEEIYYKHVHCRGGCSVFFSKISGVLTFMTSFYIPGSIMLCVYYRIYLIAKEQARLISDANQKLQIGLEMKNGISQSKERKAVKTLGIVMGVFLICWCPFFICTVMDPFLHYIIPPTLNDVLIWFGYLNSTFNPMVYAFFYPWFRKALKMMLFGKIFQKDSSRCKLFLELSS
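Material: CHO RD-HGA16 cells bearing hTAAR1; compound dosing: one-point dosing, 3 µM nominal final; schedule: dye loading 75 min at 37 °C, then 30 min room temperature; measured by: calcium fluorescence with Fluo-8; control set: vehicle and agonist controls; replication: n of 1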
TAAR1 ag = human TAAR1 agonism; Q96RJ0; CHO RD-HGA16 TAAR1, Fluo-8 calcium fluorescence; vehicle wells 0%, saturating PEA agonist 100%; activation, % at 3 µM; 0.99% of 360,000 active;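 active = activation above the mean activation of all test compounds in the run plus 3 SD, cut at about 38% in these data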
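Assay system: CHO-derived RD-HGA16 cells with stable Gα16 and human TAAR1; timing: 17-24 h seeding, 75 min 37 °C dye, 30 min RT; read-out: % activation from peak over basal fluorescence ratio, DMSO-to-PEA scaled; measured by: kinetic Fluo-8 calcium fluorescence; benchmarks: low control DMSO, high control PEA (EC100); doses: 3 µM single concentration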
CHO parental Ca = counter-screen: ATP calcium response change in parental CHO cells; parental CHO-K1, ATP-induced calcium, Fluo-8 fluorescence; inhibition, % at 5.6 µM; 0.63% of 330,000 active;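 active = inhibition above that plate's mean sample inhibition plus 3 SD, cut at about 26% in these data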;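 note: 0% = ATP-challenged DMSO wells and 100% = DMSO wells without ATP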
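Material – parental CHO cells · Reagent – ATP stimulus · Compound – single nominal dose of 5.6 µM per compound · Detection – Fluo-8 fluorescence · Read-out basis – percent inhibition of calcium signal · Controls – ATP-challenged DMSO wells low, unchallenged DMSO wells high · Repeats – no replicates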
GalR3 antagonist = human GalR3 antagonism; inhibition, % at 3 µM; HEK293 GalR3-CNG cAMP membrane potential fluorescence; galR3 body fused to GalR1 C-terminus; 0.44% of 360,000 active;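 active = inhibition above the screen-wide average plus 3 SD, cut at about 13% in these data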;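 note: forskolin and galanin both at EC90 stimulate the cells; cAMP rise reported by CNG channel membrane potential dye signal; 0% = forskolin plus galanin with DMSO and 100% = forskolin alone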
OX1R HTRF conf = OX1R (human) antagonism, HTRF confirmed | shares compounds with OX1R antag-1 | OX1R-expressing cells, HTRF antagonist assay | inhibition, % at 6.6 µM | 49% of 1,800 active | AID 492964; in the data active = inhibition above about 55%;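 note: CHO cells expressing OX1R stimulated with orexin A at about EC80; 0% = agonist challenge alone and 100% = reference antagonist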
CHO-K1 HTRF = counter-screen for OX1R antagonists: effect in parental CHO-K1 cells. shares compounds with OX1R antag-1. HTRF counterscreen. inhibition, % at 6.6 µM. 48% of 1,800 active. AID 493232; in the data active = inhibition above about 17%;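 note: 0% = agonist challenge with vehicle and 100% = vehicle alone without agonist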
* marks the source's active call; other numbers are inactive results; nt = not tested or not shown.

SMILES	OX1R antag-1	OX1R antag-2	TAAR1 antag	TAAR1 ag	CHO parental Ca	GalR3 antagonist	OX1R HTRF conf	CHO-K1 HTRF
Cn1cc(/C=N\O)nc2c(=O)n(-c3ccccc3)c(=O)nc1-2	77.7*	-1.5	4.1	3.0	-7.3	-2.0	68.1*	88.8*
COc1ccc(Cn2nc(C(=O)O)c3ccccc3c2=O)cc1F	11.6	-24.9	-19.5	3.0	-24.6	-0.1	nt	nt
CN(C1CCS(=O)(=O)C1)S(=O)(=O)c1cccc2nsnc12 (configuration not stated)	90.4*	-18.2	-0.6	10.1	-11.6	-1.1	49.0	41.2*
CCN(CC)C(=O)c1ccc(COc2ccccc2Cl)o1	10.9	-12.4	5.1	0.9	1.4	-8.7	nt	nt
COc1cccc(C2C(C(=O)c3sc(C)nc3C)=C(O)C(=O)N2CCN2CCOCC2)c1OC (configuration not stated)	19.8	-9.0	11.4	-1.5	-0.1	3.8	nt	nt
CCCn1c(/C=C/c2cc[n+](C)cc2)nc2ccccc21	77.9*	9.9	-14.2	4.4	0.0	-6.1	49.7	47.3*
CCCOc1ccc(-c2c(C(=O)N/N=C/c3ccccc3)nnn2-c2nonc2N)cc1	12.6	-18.9	-45.7	0.3	-2.0	-2.8	nt	nt
COc1cccc(CNC(=O)CN2C(=O)CSc3ccc(S(=O)(=O)N4CCCCC4)cc32)c1	18.8	-14.5	-31.6	1.9	-24.4	-8.3	nt	nt
CN(CC(=O)Nc1ccccc1Br)C(=O)c1ccccc1-c1nc2ccccc2s1	83.9*	3.3	14.9	-0.2	-21.7	-1.2	71.0*	3.7
Cc1c(NC(=O)CN2C(=O)C(=O)c3ccccc32)c(=O)n(-c2ccccc2)n1C	80.3*	-15.6	-10.8	2.6	-12.5	-2.3	53.3	50.9*
CCCN1CCc2c(sc(NC(=O)c3ccc(S(=O)(=O)N4CCN(C(=O)OCC)CC4)cc3)c2C(N)=O)C1	17.2	8.2	-19.5	3.2	-2.2	0.5	nt	nt
c1ccc(-c2nc3nc4ccccc4nc3n2Cc2ccco2)cc1	107.3*	-12.7	21.6	6.2	-19.9	-6.2	33.2	18.1*
O=C(NCCCN1CCOCC1)c1cc2cc(Br)ccc2oc1=O	123.6*	-17.9	5.2	10.4	-19.5	3.4	42.4	40.7*
COc1ccc(OCC(O)CNc2ccc(Br)cc2)cc1 (configuration not stated)	8.5	-2.0	-11.6	-3.4	-11.6	-0.8	nt	nt
COC(=O)c1ccc(/C(O)=C(\C#N)c2nc3ccccc3s2)cc1	50.3	-10.9	-0.6	11.7	7.1	-1.9	nt	nt
O=S(=O)(c1ccccc1Br)N(CC(O)COCc1ccccc1)C1CC1 (configuration not stated)	20.0	1.4	-17.5	-1.2	-31.4	-6.2	nt	nt
CCN(CC)S(=O)(=O)c1cccc(NC(=O)COc2ccc(C#N)cc2OC)c1	14.7	-30.2	4.7	10.7	-9.9	0.8	nt	nt
CN(C)c1ccc(C(=O)C=Cc2ccc([N+](=O)[O-])cc2)cc1	nt	nt	1.9	-0.1	nt	1.8	nt	nt
CC1C2=C(CC(C)(C)CC2=O)NC2=C1C(=O)CC(C)(C)C2	16.3	-19.8	11.1	4.1	1.4	-4.4	nt	nt
Cc1ccc(CNC(=O)C(NS(=O)(=O)c2cccc3nsnc23)C(C)C)cc1 (configuration not stated)	38.2	-18.2	-18.6	3.6	-11.8	-7.4	nt	nt
COCC(=O)OCC(=O)Nc1cc([N+](=O)[O-])ccc1Cl	nt	nt	-3.6	4.5	nt	-7.8	nt	nt
N#C/C(=N\Nc1ccc(Cl)cc1)C(=N)N1CCCCC1	77.0*	-23.3	4.0	5.8	17.0	-1.5	18.1	10.7
CCOC1=C2[C@H](c3ccc(CC)cc3)N(S(=O)(=O)c3ccc(C)cc3)C[C@H]2C(C#N)(C#N)C(C#N)(C#N)C1	nt	nt	-14.4	2.2	nt	-4.1	nt	nt
CCOc1cc(NCCN2CCOCC2)c([N+](=O)[O-])cc1OCC	91.0*	-25.6	-3.4	-3.6	-7.3	-6.9	38.2	48.7*
O=C(Nc1nc2nc(-c3ccccc3)cc(-c3ccccc3)n2n1)c1ccco1	79.6*	-5.2	33.6	10.4	-18.5	-4.0	46.5	6.7
